Measurements of several laboratories.
Each line is one published result; the experiments were not run side by side.
Effect on: cell growth or viability

Oc1ccc(C(c2c[nH]c3ccccc23)c2c[nH]c3ccccc23)cc1 — IC50 (KG-1; 48 h): > 20 µM
CC1=C(O)C(=O)C=C2C1=CC=C1[C@@]2(C)CC[C@@]2(C)[C@@H]3C[C@](C)(C(=O)OCCCCCCCO)CC[C@]3(C)CC[C@]12C — IC50 (Bel-7402; MTT; 48 h): 0.74 µM
CCn1c2ccccc2c2cc(/C=C/C(=O)c3cc4cccc(OC)c4oc3=O)ccc21 — IC50 (NRK-52E; MTT; 24 h): 115 µM
CC(=O)OCCOC(=O)[C@]1(C)CC[C@]2(C)CC[C@]3(C)C4=CC=C5C(=CC(=O)C(O)=C5C)[C@]4(C)CC[C@@]3(C)[C@@H]2C1 — IC50 (Bel-7402; MTT; 48 h): 0.59 µM
CCn1c2ccccc2c2cc(C3CC(c4cc5cccc(OC)c5oc4=O)=NN3c3ccc(C)cc3)ccc21 (stereo not drawn) — IC50 (NRK-52E; MTT; 24 h): 52 µM
Cn1cc(C(c2cccc(/C=C/C(=O)O)c2)c2cn(C)c3ccccc23)c2ccccc21 — IC50 (KG-1; 48 h): > 20 µM
CC1=C(O)C(=O)C=C2C1=CC=C1[C@@]2(C)CC[C@@]2(C)[C@@H]3C[C@](C)(C(=O)OCCCCO)CC[C@]3(C)CC[C@]12C — IC50 (Bel-7402; MTT; 48 h): 0.63 µM
CC(C)[C@H](N)C(=O)N1CCC[C@H]1B(O)O — IC50 (KG-1; ATP luminescence; 48 h): 0.12 µM
CC1=C(O)C(=O)C=C2C1=CC=C1[C@@]2(C)CC[C@@]2(C)[C@@H]3C[C@](C)(C(=O)OCCCCCCCCO)CC[C@]3(C)CC[C@]12C — IC50 (Bel-7402; MTT; 48 h): 1.16 µM
COc1cc2c(Oc3ccc(NC(=O)C4(C(=O)Nc5ccc(F)cc5)CC4)cc3F)ccnc2cc1OCCCN1CCOCC1 — IC50 (Rh18; 72 h): 0.31 µM
CC(C)C[C@H](NC(=O)[C@H](Cc1ccccc1)NC(=O)c1cnccn1)B(O)O — IC50 (NCI-H1573; ATP luminescence): 0.029 µM
CCn1c2ccccc2c2cc(C3CC(c4cc5ccccc5oc4=O)=NN3c3cccc(Cl)c3)ccc21 (stereo not drawn) — IC50 (NRK-52E; MTT; 24 h): 41 µM
FC(F)(F)c1ccc(C(c2c[nH]c3ccccc23)c2c[nH]c3ccccc23)cc1 — IC50 (KG-1; 48 h): 15 µM
Cc1[nH]c(/C=C2\C(=O)Nc3ccc(S(=O)(=O)N(C)c4cccc(Cl)c4)cc32)c(C)c1C(=O)N1CCN(C)CC1 — IC50 (Rh18; 72 h): 4.07 µM
CC1=C(O)C(=O)C=C2C1=CC=C1[C@@]2(C)CC[C@@]2(C)[C@@H]3C[C@](C)(C(=O)OCCCn4ccc5ccccc54)CC[C@]3(C)CC[C@]12C — IC50 (Bel-7402; MTT; 48 h): 5.42 µM
CCn1c2ccccc2c2cc(C3CC(c4cc5c(ccc6ccccc65)oc4=O)=NN3c3ccccc3)ccc21 (stereo not drawn) — IC50 (NRK-52E; MTT; 24 h): 122 µM
CCCON(Cc1ccc(C(=O)NO)cc1)C(=O)Nc1ccc(N(C)C)cc1 — IC50 (MOLM-13; ATP luminescence; 72 h): 7.19 µM
O=C(O)/C=C/c1cccc(C(c2c[nH]c3ccccc23)c2c[nH]c3ccccc23)c1 — IC50 (KG-1; 48 h): > 20 µM
CCn1c2ccccc2c2cc(C3CC(c4cc5c(ccc6ccccc65)oc4=O)=NN3c3ccc(C)cc3)ccc21 (stereo not drawn) — IC50 (NRK-52E; MTT; 24 h): 79.9 µM
CC(=O)O[C@H]1C(=O)[C@@]2(C)[C@H]([C@H](OC(=O)c3ccccc3)[C@]3(O)C[C@H](OC(=O)[C@H](O)[C@@H](NC(=O)c4ccccc4)c4ccccc4)C(C)=C1C3(C)C)[C@]1(OC(C)=O)CO[C@@H]1C[C@@H]2O — IC50 (CT26): 2 µg/mL
CC1=C(O)C(=O)C=C2C1=CC=C1[C@@]2(C)CC[C@@]2(C)[C@@H]3C[C@](C)(C(=O)OCCCOc4ccccc4)CC[C@]3(C)CC[C@]12C — IC50 (Bel-7402; MTT; 48 h): 1.33 µM
Cc1cccc2c(C(c3ccc(/C=C/C(=O)O)s3)c3c[nH]c4c(C)cccc34)c[nH]c12 — IC50 (KG-1; 48 h): > 5 µM
CCn1c2ccccc2c2cc(C3CC(c4cc5cccc(OC)c5oc4=O)=NN3C(C)=O)ccc21 (stereo not drawn) — IC50 (NRK-52E; MTT; 24 h): 97.9 µM
COc1cc2nccc(Oc3ccc(NC(=O)C4(C(=O)Nc5ccc(F)cc5)CC4)cc3)c2cc1OC — IC50 (Rh18; 72 h): 5.75 µM
CCn1c2ccccc2c2cc(C3CC(c4cc5ccccc5oc4=O)=NN3C(C)=O)ccc21 (stereo not drawn) — IC50 (NRK-52E; MTT; 24 h): 116 µM
CC1=C(O)C(=O)C=C2C1=CC=C1[C@@]2(C)CC[C@@]2(C)[C@@H]3C[C@](C)(C(=O)OCCCN4C(=O)C5C=CC=CC5C4=O)CC[C@]3(C)CC[C@]12C (stereo partly drawn) — IC50 (Bel-7402; MTT; 48 h): 0.83 µM
O=C(O)c1ccc(C(c2c[nH]c3ccccc23)c2c[nH]c3ccccc23)cc1 — IC50 (KG-1; 48 h): > 20 µM
CCn1c2ccccc2c2cc(C3CC(c4cc5ccccc5oc4=O)=NN3c3ccc(C)cc3)ccc21 (stereo not drawn) — IC50 (NRK-52E; MTT; 24 h): 83.2 µM
Cc1ccc2[nH]cc(C(c3ccc(/C=C/C(=O)O)s3)c3c[nH]c4ccc(C)cc34)c2c1 — IC50 (KG-1; 48 h): > 5 µM
COc1cc(Nc2nccc(-c3cnn4nc(OC)ccc34)n2)cc(C(F)(F)F)c1 — IC50 (NCI-H1573; ATP luminescence): 0.63 µM
